Activity calls are given as the source filed them. Positions of bridges follow the written chain, without caps; N, C: chain ends. Non-standard residues stand in square brackets, D forms with d. Residues, ends and D or L forms follow the SMILES beside them. d1Nal = N[C@H](Cc1cccc2ccccc12)C(=O)O; d2Nal = N[C@H](Cc1ccc2ccccc2c1)C(=O)O; Dmt = Cc1cc(O)cc(C)c1C[C@H](N)C(=O)O
Experiments:
[1] = biological target: Delta-type opioid receptor (Rattus norvegicus, UniProt P33533); assay: Displacement of [3H][Ile5,6]deltorphin-2 from DOR in Wistar rat brain homogenates by liquid scintillation counting analysis; type: tissue-based
Sequence of Delta-type opioid receptor (Rattus norvegicus, UniProt P33533) (P33533 whole entry): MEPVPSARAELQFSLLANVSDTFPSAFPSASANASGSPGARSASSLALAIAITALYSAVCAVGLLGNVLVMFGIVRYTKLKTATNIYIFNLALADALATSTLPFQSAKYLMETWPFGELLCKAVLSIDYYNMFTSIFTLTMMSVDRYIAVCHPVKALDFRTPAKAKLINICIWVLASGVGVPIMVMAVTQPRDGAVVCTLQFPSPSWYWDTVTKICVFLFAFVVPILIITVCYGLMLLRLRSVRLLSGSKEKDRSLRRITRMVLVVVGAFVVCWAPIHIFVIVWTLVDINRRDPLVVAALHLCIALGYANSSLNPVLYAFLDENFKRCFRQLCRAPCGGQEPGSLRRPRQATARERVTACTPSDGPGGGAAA
Method in brief: (§1)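 Competition binding in brain membranes of adult male Wistar rats, [3H]DAMGO for MOR or [3H][Ile5,6]deltorphin-2 for DOR. IC50 from log dose-displacement curves, converted to Ki by Cheng-Prusoff. Mean ± SEM of three independent experiments in duplicate.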

[2] = biological target: T1, Kappa-type opioid receptor (Homo sapiens, UniProt P41145); assay: Agonist activity at human recombinant KOR expressed in CHO cells assessed as calcium mobilization by Fluo-4 AM based fluorescence analysis; type: functional, cell-based
T1 sequence (P41145 whole entry): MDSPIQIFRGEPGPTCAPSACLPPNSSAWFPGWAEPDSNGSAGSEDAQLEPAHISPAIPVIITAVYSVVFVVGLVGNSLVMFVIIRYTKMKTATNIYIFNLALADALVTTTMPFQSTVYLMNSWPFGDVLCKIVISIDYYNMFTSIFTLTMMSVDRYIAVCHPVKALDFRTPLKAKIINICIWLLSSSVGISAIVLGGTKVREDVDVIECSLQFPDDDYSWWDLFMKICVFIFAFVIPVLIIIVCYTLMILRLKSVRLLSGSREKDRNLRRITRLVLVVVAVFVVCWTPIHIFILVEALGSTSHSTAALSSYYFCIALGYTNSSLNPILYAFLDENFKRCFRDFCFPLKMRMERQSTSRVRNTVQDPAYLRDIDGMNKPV
Method in brief: (§2)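 CHO cells stably co-expressing human recombinant KOR and C-terminally modified Gαqi5; calcium mobilization concentration-response curves. pEC50 from curve fitting with Hill coefficient; intrinsic activity α as ligand Emax over Emax of standard agonist dynorphin A. Mean ± SEM of at least 3 separate experiments, each in duplicate.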

[3] = biological target: T1, Kappa-type opioid receptor; assay: Agonist activity at human recombinant KOR expressed in CHO cells assessed as calcium mobilization by Fluo-4 AM based fluorescence analysis relative to DynA; type: functional, cell-based; method in brief: as §2
[4] = biological target: Kappa-type opioid receptor (Cavia porcellus, UniProt P41144); assay: Displacement of [3H]nor-BNI from KOR in Dunkin Hartley guinea pig brain homogenates by liquid scintillation counting analysis; type: tissue-based
Sequence of Kappa-type opioid receptor (Cavia porcellus, UniProt P41144) (P41144 whole entry): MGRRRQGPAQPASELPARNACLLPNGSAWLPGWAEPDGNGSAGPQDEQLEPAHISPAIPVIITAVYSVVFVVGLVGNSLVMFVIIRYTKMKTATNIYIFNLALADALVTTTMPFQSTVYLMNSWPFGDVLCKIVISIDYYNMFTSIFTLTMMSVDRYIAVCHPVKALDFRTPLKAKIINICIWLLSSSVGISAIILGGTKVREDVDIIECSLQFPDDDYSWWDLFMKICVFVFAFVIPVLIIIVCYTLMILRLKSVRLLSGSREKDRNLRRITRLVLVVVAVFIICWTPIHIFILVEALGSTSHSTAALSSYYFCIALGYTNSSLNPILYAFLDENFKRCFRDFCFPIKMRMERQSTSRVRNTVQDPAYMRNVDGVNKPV

[5] = biological target: T2, Delta-type opioid receptor (Homo sapiens, UniProt P41143); assay: Agonist activity at human recombinant DOR expressed in CHO cells assessed as calcium mobilization up to 1 uM by Fluo-4 AM based fluorescence analysis; type: functional, cell-based
T2 sequence (P41143 whole entry): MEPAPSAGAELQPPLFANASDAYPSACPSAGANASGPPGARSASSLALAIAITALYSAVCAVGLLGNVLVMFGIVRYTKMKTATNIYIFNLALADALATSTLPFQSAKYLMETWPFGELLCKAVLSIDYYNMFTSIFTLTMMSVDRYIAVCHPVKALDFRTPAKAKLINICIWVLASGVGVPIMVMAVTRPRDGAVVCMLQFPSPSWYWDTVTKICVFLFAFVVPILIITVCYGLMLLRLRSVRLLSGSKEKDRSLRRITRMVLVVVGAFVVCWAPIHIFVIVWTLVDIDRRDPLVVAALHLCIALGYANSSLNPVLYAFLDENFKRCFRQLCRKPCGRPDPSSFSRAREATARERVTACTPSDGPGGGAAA

[6] = Retention time of compound by RP-HPLC analysis; type: physicochemical
[7] = Stability of compound in Wistar rat brain homogenate assessed as compound remaining after 90 mins by RP-HPLC analysis; type: ADME; settings: read-out: Stability
Method in brief: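 Peptide incubated with Wistar rat brain homogenate at 37°C, sampled at 0, 7.5, 15, 22.5, 30 and 90 min; remaining intact peptide quantified by RP-HPLC peak area %; value is amount left at 90 min.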

Mu-type opioid receptor [8] = biological target: Mu-type opioid receptor (Rattus norvegicus, UniProt P33535); assay: Displacement of [3H]DAMGO from MOR in Wistar rat brain homogenates by liquid scintillation counting analysis; type: tissue-based; method in brief: as §1
Sequence of Mu-type opioid receptor (Rattus norvegicus, UniProt P33535) (P33535 whole entry): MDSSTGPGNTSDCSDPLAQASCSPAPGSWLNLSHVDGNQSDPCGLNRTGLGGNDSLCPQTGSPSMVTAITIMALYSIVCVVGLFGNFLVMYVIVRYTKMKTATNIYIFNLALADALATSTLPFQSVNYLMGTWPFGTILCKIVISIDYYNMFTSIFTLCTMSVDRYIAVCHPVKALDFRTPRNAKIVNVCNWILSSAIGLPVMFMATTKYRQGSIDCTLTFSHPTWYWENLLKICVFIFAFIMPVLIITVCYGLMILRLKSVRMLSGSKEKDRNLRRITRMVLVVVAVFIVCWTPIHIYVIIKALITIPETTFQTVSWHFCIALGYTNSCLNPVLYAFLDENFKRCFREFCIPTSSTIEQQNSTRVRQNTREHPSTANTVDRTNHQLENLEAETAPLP

Mus musculus [9] = assay: Antinociceptive activity in BalbC albino mouse assessed as latency of jumping at 10 mg/kg, ip after 15 mins by hot-plate method; type: functional
Mus musculus [10] = assay: Antinociceptive activity in icv dosed BalbC albino mouse assessed as latency of jumping after 10 mins by hot-plate method; type: functional
Method in brief: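 Injection icv into left lateral ventricle (10 μL/animal) of hand-restrained mice; hot-plate test at 55 ± 0.5°C 10 min post-injection, jumping latency with 240 s cut-off. Response as %MPE = (t1 − t0)/(t2 − t0) × 100; ED50 by nonlinear regression; 7-10 animals per group.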

Mu-type opioid receptor [11] = biological target: Mu-type opioid receptor (Homo sapiens, UniProt P35372); assay: Agonist activity at human recombinant MOR expressed in CHO cells assessed as calcium mobilization by Fluo-4 AM based fluorescence analysis; type: functional, cell-based
Sequence of Mu-type opioid receptor (Homo sapiens, UniProt P35372) (P35372 whole entry): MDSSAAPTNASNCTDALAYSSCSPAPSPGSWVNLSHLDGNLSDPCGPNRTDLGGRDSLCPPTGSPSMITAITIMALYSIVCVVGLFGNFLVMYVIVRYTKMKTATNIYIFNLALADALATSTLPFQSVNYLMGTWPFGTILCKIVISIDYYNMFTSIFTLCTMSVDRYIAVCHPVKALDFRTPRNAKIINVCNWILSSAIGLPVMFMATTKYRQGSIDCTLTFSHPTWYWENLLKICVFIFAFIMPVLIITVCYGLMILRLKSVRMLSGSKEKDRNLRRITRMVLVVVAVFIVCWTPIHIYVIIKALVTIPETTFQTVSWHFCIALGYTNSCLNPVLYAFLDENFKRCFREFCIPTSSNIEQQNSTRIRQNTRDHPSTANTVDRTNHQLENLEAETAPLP

Mus musculus [12] = assay: Antinociceptive activity in ip dosed BalbC albino mouse assessed as latency of jumping after 15 mins by hot-plate method; type: functional; settings: for ED50: 0.25 h
Mus musculus [13] = assay: Antinociceptive activity in BalbC albino mouse assessed as latency of jumping at 3 mg/kg, ip after 15 mins by hot-plate method; type: functional, organism-based
Mus musculus [14] = assay: Antinociceptive activity in BalbC albino mouse assessed as latency of jumping at 3 mg/kg, ip after 30 to 60 mins by hot-plate method; type: functional, organism-based
Method in brief: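 Time course after single ip dose of 3 mg/kg; hot-plate (55 ± 0.5°C) jump latency read at 15, 30, 45 and 60 min, 240 s cut-off. Expressed as %MPE from control, test and cut-off latencies; mean ± SEM, 7-10 mice per group, each tested once.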

[15] = biological target: T2, Delta-type opioid receptor; assay: Agonist activity at human recombinant DOR expressed in CHO cells assessed as calcium mobilization by Fluo-4 AM based fluorescence analysis; type: functional, cell-based
[16] = biological target: T2, Delta-type opioid receptor; assay: Agonist activity at human recombinant DOR expressed in CHO cells assessed as calcium mobilization by Fluo-4 AM based fluorescence analysis relative to DPDPE; type: functional, cell-based
Method in brief: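 CHO cells stably co-expressing human recombinant DOR and chimeric Gαqi5 (G66D variant); intracellular calcium rise measured across concentration-response curves. Agonist potency as pEC50; efficacy as intrinsic activity α, ratio of ligand Emax to standard agonist (DPDPE) Emax. Mean ± SEM, at least 3 separate experiments in duplicate.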

SMILES | Ki [1] | EC50 [2] | Intrinsic activity [3] | Ki [4] | pEC50 [5] | Retention_time [6] | remaining at 1.5 h [7] | Ki (Mu-type opioid receptor [8]) | Activity (Mus musculus [9]) | ED50 (Mus musculus [10]) | EC50 (Mu-type opioid receptor [11]) | Activity (Mus musculus [12]) | ED50 (Mus musculus [12]) | Emax [3] | Activity (Mus musculus [13]) | Activity (Mus musculus [14]) | EC50 [15] | Intrinsic activity [16]
Cc1cc(O)cc(C)c1C[C@H](N)C(=O)N[C@@H]1CCCCNC(=O)C[C@@H](C(N)=O)NC(=O)[C@H](Cc2ccccc2)NC(=O)[C@@H](Cc2cccc3ccccc23)NC1=O | 9.17 µM | 1.29 µM | 0.43 | 0.0566 µM | inactive | 16.21 min | 93.8% | 0.0692 µM | 17% | 0.714 µg | 0.02 µM |  |  |  |  |  |  | 
Cc1cc(O)cc(C)c1C[C@H](N)C(=O)N[C@@H]1CCCCNC(=O)C[C@@H](C(N)=O)NC(=O)[C@H](Cc2ccccc2)NC(=O)[C@@H](Cc2ccc3ccccc3c2)NC1=O | 4.25 µM | 1.7 µM | 0.31 | 0.751 µM | inactive | 16.38 min | 85.4% | 0.0168 µM | 24% | 0.533 µg | 0.0115 µM |  |  |  |  |  |  | 
NC(=O)[C@@H]1CC(=O)NCCCC[C@@H](NC(=O)[C@@H](N)Cc2ccc(O)cc2)C(=O)N[C@@H](Cc2ccccc2)C(=O)N[C@@H](Cc2ccccc2)C(=O)N1 (H-Y[dK]FFD-NH2; lactam 2-5) | 0.171 µM | 0.00661 µM | 1 | 0.00112 µM |  | 20.5 min | 96% | 0.00035 µM | 88% | 0.05 µg | 0.00204 µM | Dose-dependent effect | < 0.01 mg/kg | 106% | Active | inactive |  | 
Cc1cc(O)cc(C)c1C[C@H](N)C(=O)N[C@@H]1CCCCNC(=O)C[C@@H](C(N)=O)NC(=O)[C@@H](Cc2cccc3ccccc23)NC(=O)[C@H](Cc2ccccc2)NC1=O (H-[Dmt][dK]F[d1Nal]D-NH2; lactam 2-5) | 0.0512 µM | 0.0417 µM | 0.74 | 0.00178 µM |  | 16.02 min | 96% | 0.00025 µM | 82% | 0.06 µg | 0.00562 µM | Dose-dependent effect | 1.16 mg/kg | 79% | Active | inactive | 0.0646 µM | 0.5
Cc1cc(O)cc(C)c1C[C@H](N)C(=O)N[C@@H]1CCCCNC(=O)C[C@@H](C(N)=O)NC(=O)[C@@H](Cc2ccc3ccccc3c2)NC(=O)[C@H](Cc2ccccc2)NC1=O (H-[Dmt][dK]F[d2Nal]D-NH2; lactam 2-5) | 0.11 µM | 0.102 µM | 0.44 | 0.00102 µM |  | 16.1 min | 95.6% | 0.00044 µM | 55% | 0.08 µg | 0.00363 µM | Dose-dependent effect | 3.24 mg/kg |  | Active | inactive | 0.0537 µM | 0.31
CC[C@H](C)[C@H](NC(=O)[C@H](CCCNC(=N)N)NC(=O)[C@H](CCCNC(=N)N)NC(=O)[C@H](CC(C)C)NC(=O)[C@H](Cc1ccccc1)NC(=O)CNC(=O)CNC(=O)[C@@H](N)Cc1ccc(O)cc1)C(=O)N[C@@H](CCCNC(=N)N)C(=O)N1CCC[C@H]1C(=O)N[C@@H](CCCCN)C(=O)N[C@@H](CC(C)C)C(=O)N[C@@H](CCCCN)C(=O)O [ANALOG OF DYNORPHIN A] |  |  |  |  |  |  |  |  |  |  |  |  |  |  |  |  |  | 0.99
NC(=O)[C@H](Cc1ccccc1)NC(=O)[C@H](Cc1ccccc1)NC(=O)[C@@H]1CCCN1C(=O)[C@@H](N)Cc1ccc(O)cc1 [ENDOMORPHIN 2] |  |  |  |  |  | 17.25 min | 0.61% |  |  | 1.82 µg |  |  |  |  |  |  |  | 

Reference: ChEMBL document CHEMBL3758180, “Synthesis of mixed MOR/KOR efficacy cyclic opioid peptide analogs with antinociceptive activity after systemic administration” (Eur J Med Chem, 2016)
